Laboratory results published in ChEMBL document CHEMBL3352724, “Phenolic Glycosides from the Twigs of Salix glandulosa” (J Nat Prod, 2014).

Key:
[1] = Cytotoxicity against human HCT15 cells by sulforhodamine B bioassay; assay type: functional, cell-based; details: HCT-15
Method in brief: (§1)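 Sulforhodamine B assay on cultured human tumor cell lines A549, SK-OV-3, A498 and HCT15. Run at the Korea Research Institute of Chemical Technology.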

[2] = Cytotoxicity against human SKOV3 cells by sulforhodamine B bioassay; assay type: functional, cell-based; details: SK-OV-3; method in brief: as §1
[3] = Antineuroinflammatory activity against mouse BV2 cells assessed as inhibition of LPS-induced NO production treated with compound 30 mins and challenged with LPS for 24 hrs; details: BV-2
[4] = Cytotoxicity against mouse BV2 cells by MTT assay; design: concentration or dose not given beside the values; details: bv-2
A549 = assay: Cytotoxicity against human A549 cells by sulforhodamine B bioassay; assay type: functional, cell-based; method in brief: as §1
SK-MEL-2 = assay: Cytotoxicity against human SK-MEL-2 cells by sulforhodamine B bioassay; assay type: functional, cell-based

Q: With `O=C(/C=C/c1ccc(O)cc1)O[C@H]1[C@H](O[C@@H]2CCCC[C@H]2O)O[C@H](CO)[C@@H](O)[C@@H]1O` as the molecule, how does the IC50 [1] read?
A: > 10 µM

Q: And the IC50 [2]?
A: > 10 µM

Q: And the IC50 [3]?
A: 20.5 µM

Q: What about the Activity [4] of the same molecule?
A: 107.2%

Q: What about the IC50 (A549) of the same molecule?
A: > 10 µM

Q: With `O=C(/C=C\c1ccc(O)cc1)O[C@H]1[C@H](O[C@@H]2CCCC[C@H]2O)O[C@H](CO)[C@@H](O)[C@@H]1O` as the molecule, how does the IC50 [1] read?
A: > 10 µM

Q: And the IC50 [2]?
A: > 10 µM

Q: What about the IC50 [3] of the same molecule?
A: 6.6 µM

Q: And the Activity [4]?
A: 102.5%

Q: What about the IC50 (A549) of the same molecule?
A: > 10 µM

Q: For `O=C(/C=C/c1ccc(O)cc1)OC[C@H]1O[C@@H](O[C@@H]2CCCC[C@H]2O)[C@H](O)[C@@H](O)[C@@H]1O`, which IC50 [1] is on record?
A: > 10 µM

Q: What about the IC50 [2] of the same molecule?
A: > 10 µM

Q: And the IC50 [3]?
A: 14.8 µM

Q: And the Activity [4]?
A: 100.7%

Q: And the IC50 (A549)?
A: > 10 µM

Q: With `O=C(/C=C\c1ccc(O)cc1)OC[C@H]1O[C@@H](O[C@@H]2CCCC[C@H]2O)[C@H](O)[C@@H](O)[C@@H]1O` as the molecule, how does the IC50 [1] read?
A: > 10 µM

Q: What about the IC50 [2] of the same molecule?
A: > 10 µM

Q: What about the IC50 (A549) of the same molecule?
A: > 10 µM

Q: What does the source list for `O=C(OC[C@H]1O[C@@H](O[C@@H]2CCCC[C@H]2O)[C@H](O)[C@@H](O)[C@@H]1O)c1ccc(O)cc1`?
A: IC50 [1]: > 10 µM; IC50 [2]: > 10 µM; IC50 (A549): > 10 µM

Q: With `O=C(/C=C/c1ccc(O)cc1)O[C@H]1[C@H](O[C@H]2CCCC[C@@H]2O)O[C@H](CO)[C@@H](O)[C@@H]1O` as the molecule, how does the IC50 [1] read?
A: > 10 µM

Q: And the IC50 [2]?
A: > 10 µM

Q: And the IC50 [3]?
A: 15.5 µM

Q: And the Activity [4]?
A: 93.6%

Q: What about the IC50 (A549) of the same molecule?
A: > 10 µM

Q: Which results are given for `O=C(/C=C\c1ccc(O)cc1)O[C@@H]1[C@H](O[C@H]2CCCC[C@@H]2O)O[C@H](CO)[C@@H](O)[C@H]1O`?
A: IC50 [1]: > 10 µM; IC50 [2]: > 10 µM; IC50 [3]: 18.1 µM; Activity [4]: 96.2%; IC50 (A549): > 10 µM

Q: Which IC50 [1] does the source give for `O=C(/C=C\c1ccc(O)cc1)O[C@@H]1[C@H](O[C@@H]2CCCC[C@@H]2O)O[C@H](CO)[C@@H](O)[C@H]1O` here?
A: > 10 µM

Q: What about the IC50 [2] of the same molecule?
A: > 10 µM

Q: And the IC50 (A549)?
A: > 10 µM

Q: Which IC50 [1] does the source give for `O=C(/C=C/c1ccc(O)cc1)O[C@H]1[C@H](O[C@H]2CCCC[C@H]2O)O[C@H](CO)[C@@H](O)[C@@H]1O` here?
A: > 10 µM

Q: What about the IC50 [2] of the same molecule?
A: > 10 µM

Q: And the IC50 (A549)?
A: > 10 µM

Q: With `O=C(/C=C\c1ccc(O)cc1)O[C@H]1[C@H](O[C@H]2CCCC[C@H]2O)O[C@H](CO)[C@@H](O)[C@@H]1O` as the molecule, how does the IC50 [1] read?
A: > 10 µM

Q: And the IC50 [2]?
A: > 10 µM

Q: And the IC50 (A549)?
A: > 10 µM

Q: With `O=C(/C=C/c1ccc(O)cc1)OC[C@H]1O[C@@H](O[C@H]2CCCC[C@H]2O)[C@H](O)[C@@H](O)[C@@H]1O` as the molecule, how does the IC50 [1] read?
A: > 10 µM

Q: And the IC50 [2]?
A: > 10 µM

Q: And the IC50 (A549)?
A: > 10 µM

Q: With `O=C(/C=C\c1ccc(O)cc1)OC[C@H]1O[C@@H](O[C@H]2CCCC[C@H]2O)[C@H](O)[C@@H](O)[C@@H]1O` as the molecule, how does the IC50 [1] read?
A: > 10 µM

Q: And the IC50 [2]?
A: > 10 µM

Q: What about the IC50 (A549) of the same molecule?
A: > 10 µM

Q: With `O=C(/C=C/c1ccc(O)cc1)O[C@H]1[C@H](O[C@@H]2CCCC[C@@H]2O)O[C@H](CO)[C@@H](O)[C@@H]1O` as the molecule, how does the IC50 [1] read?
A: > 10 µM

Q: And the IC50 [2]?
A: > 10 µM

Q: What about the IC50 (A549) of the same molecule?
A: > 10 µM

Q: For `COc1cccc2c1C(=O)c1c(O)c3c(c(O)c1C2=O)C[C@@](O)(C(=O)CO)C[C@@H]3O[C@H]1C[C@H](N)[C@H](O)[C@H](C)O1` [DOXORUBICIN], which IC50 [1] is on record?
A: 0.108 µM

Q: And the IC50 (SK-MEL-2)?
A: 0.0025 µM

Q: What about the IC50 [2] of the same molecule?
A: 0.0217 µM

Q: What about the IC50 (A549) of the same molecule?
A: 0.0014 µM

Q: For `CNC(=N)NCCC[C@H](N)C(=O)O` [TILARGININE], which IC50 [3] is on record?
A: 24.3 µM

Q: What about the Activity [4] of the same molecule?
A: 99.8%
